According to ChEMBL document CHEMBL4808214, “Structure-activity relationship studies in substituted sulfamoyl benzamidothiazoles that prolong NF-κB activation” (Bioorg Med Chem, 2021):
Activity calls are given as the source filed them. The rule behind the calls is not given here.

How the values were obtained:
[1] = molecular target: T1, Nuclear factor NF-kappa-B complex (Homo sapiens) (UniProt Q00653+P19838+Q04206); experiment: Activation of NF-kappaB in human THP1-Blue NF-kappaB cells co-expressing NFkappaB-inducible SEAP assessed as increase in SEAP activity at 5 uM measured after 20 hrs by quanti-blue based colorimetric assay relative to control; type: cell-based; settings: filed as activator
T1 sequence (P19838 whole entry, looked up): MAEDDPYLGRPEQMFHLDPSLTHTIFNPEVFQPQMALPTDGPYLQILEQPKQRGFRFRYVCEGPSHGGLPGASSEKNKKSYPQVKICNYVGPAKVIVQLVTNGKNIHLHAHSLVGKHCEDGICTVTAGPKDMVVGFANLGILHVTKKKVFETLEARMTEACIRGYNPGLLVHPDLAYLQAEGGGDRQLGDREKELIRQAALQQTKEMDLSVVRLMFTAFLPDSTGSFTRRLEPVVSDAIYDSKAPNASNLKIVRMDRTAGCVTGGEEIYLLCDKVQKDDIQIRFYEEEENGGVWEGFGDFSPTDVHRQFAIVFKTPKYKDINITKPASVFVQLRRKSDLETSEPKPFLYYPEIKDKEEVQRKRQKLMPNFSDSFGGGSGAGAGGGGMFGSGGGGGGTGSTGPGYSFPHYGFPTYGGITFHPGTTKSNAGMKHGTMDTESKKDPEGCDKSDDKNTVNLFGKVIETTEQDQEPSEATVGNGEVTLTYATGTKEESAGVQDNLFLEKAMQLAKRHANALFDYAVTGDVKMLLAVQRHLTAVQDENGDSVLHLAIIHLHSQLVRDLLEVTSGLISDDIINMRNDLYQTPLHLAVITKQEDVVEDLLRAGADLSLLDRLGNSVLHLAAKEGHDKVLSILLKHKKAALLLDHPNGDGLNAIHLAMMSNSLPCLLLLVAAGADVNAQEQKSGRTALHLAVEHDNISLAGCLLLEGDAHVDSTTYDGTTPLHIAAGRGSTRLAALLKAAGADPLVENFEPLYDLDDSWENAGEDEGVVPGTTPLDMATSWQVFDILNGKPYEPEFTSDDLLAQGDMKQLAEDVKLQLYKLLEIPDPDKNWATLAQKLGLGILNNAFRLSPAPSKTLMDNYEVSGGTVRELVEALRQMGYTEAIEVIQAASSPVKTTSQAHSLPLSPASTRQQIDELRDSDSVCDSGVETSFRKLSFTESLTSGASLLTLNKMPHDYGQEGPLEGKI
T1 sequence (Q00653 whole entry, looked up): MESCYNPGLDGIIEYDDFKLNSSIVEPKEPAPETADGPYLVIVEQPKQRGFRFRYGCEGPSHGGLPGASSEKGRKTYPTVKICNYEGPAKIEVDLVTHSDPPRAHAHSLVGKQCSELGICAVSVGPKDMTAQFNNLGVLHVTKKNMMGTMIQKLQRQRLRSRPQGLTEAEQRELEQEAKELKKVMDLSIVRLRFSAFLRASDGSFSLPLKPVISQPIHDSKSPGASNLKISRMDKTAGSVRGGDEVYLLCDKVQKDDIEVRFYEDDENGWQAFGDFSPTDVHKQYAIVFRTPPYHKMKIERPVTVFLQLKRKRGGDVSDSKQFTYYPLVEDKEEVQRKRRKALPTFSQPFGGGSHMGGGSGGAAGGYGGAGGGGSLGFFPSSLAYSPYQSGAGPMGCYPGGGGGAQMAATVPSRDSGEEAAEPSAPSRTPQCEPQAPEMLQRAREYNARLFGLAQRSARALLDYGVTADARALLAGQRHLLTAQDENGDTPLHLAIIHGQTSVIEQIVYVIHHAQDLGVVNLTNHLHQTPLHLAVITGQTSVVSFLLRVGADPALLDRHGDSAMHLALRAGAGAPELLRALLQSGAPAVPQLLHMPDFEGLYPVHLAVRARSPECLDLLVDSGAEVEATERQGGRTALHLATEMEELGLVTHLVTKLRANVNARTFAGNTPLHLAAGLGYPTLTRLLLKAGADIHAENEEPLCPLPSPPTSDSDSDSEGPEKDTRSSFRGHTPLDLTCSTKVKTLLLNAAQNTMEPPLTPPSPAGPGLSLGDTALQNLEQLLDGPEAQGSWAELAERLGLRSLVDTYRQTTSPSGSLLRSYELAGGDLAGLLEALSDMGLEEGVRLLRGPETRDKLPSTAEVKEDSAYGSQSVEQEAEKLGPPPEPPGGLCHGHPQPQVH
T1 sequence (Q04206 whole entry, looked up): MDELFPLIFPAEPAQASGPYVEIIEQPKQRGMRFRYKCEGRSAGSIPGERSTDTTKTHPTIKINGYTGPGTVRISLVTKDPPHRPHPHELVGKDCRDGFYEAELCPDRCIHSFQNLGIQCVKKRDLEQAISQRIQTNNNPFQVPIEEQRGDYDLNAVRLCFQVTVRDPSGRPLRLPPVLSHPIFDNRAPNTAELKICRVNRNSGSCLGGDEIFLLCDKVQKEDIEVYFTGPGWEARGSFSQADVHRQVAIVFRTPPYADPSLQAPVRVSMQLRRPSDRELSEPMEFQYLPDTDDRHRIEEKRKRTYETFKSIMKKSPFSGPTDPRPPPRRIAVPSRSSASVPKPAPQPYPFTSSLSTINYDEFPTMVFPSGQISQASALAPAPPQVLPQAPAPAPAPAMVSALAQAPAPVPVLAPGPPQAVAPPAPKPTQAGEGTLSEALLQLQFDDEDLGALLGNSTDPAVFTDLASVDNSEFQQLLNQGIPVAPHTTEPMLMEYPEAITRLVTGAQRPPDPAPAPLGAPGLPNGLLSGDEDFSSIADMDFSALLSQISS
In short: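 THP1-Blue NF-κB reporter cells plated at 10^5/well in RPMI with 10% FBS, penicillin/streptomycin and Normocin. Compound added at 5 μM final (0.5% DMSO), then incubated 20 h. Secreted SEAP in the supernatant was read colorimetrically with QuantiBlue at 630 nm. Two-point normalization set vehicle (0.5% DMSO) as 100% and a reference activator as 200%.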

THP-1 = experiment: Cytotoxicity against human THP-1 cells assessed as cell viability at 5 uM measured after 18 hrs by MTT assay relative to control; type: cell-based; settings: thp-1, 18 h
In short: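 THP-1 cells were plated at 10^5/well in RPMI with 10% FBS and penicillin/streptomycin, then given compound at 5 μM final (0.5% DMSO) for 18 h. MTT at 0.5 mg/mL was added for 4–6 h, followed by SDS/HCl lysis buffer overnight. Absorbance was read at 570 nm against a 650 nm reference. Viability was normalized to DMSO as 100%.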

[2] = molecular target: T1, Nuclear factor NF-kappa-B complex (Homo sapiens); experiment: Activation of NF-kappaB in human THP-1 cells assessed as increase in IL-8 production in the presence of LPS at 5 uM measured by ELISA relative to control; type: cell-based; settings: filed as activator
In short: (§1)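 THP-1 cells and BMDCs from the femurs and tibias of C57BL/6 mice were treated overnight with compound (5 μM) or vehicle (0.5% DMSO), with or without LPS at 1 ng/mL. Secreted IL-8 (THP-1) and IL-12 (BMDC) in the supernatant were measured by ELISA.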

BMDC [3] = experiment: Activation of NF-kappaB in mouse BMDC cells assessed as enhanced IL-12 production in the presence of LPS at 5 uM measured by ELISA relative to control; type: cell-based; settings: filed as activator; in short: as §1
Mus musculus = organism: Mus musculus; experiment: Co-adjuvanticity in MPLA/OVA-immunized BALB/c mouse assessed as increase in ovalbumin specific IgG production at 50 nmol treated on day 0 and 21 measured after 28 days by ELISA; type: functional, organism-based; settings: time 28.0 day
In short: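 BALB/c mice aged 7–9 weeks, n=5 per group, were injected into the gastrocnemius muscle on days 0 and 21. Mice were bled on day 28 and OVA-specific IgG titers measured by ELISA. Groups were compared with one-way ANOVA and Dunnett's post hoc test.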

BMDC [4] = experiment: Activation of NF-kappaB in mouse BMDC cells assessed as enhanced IL-12 production at 5 uM measured by ELISA relative to control; type: cell-based; in short: as §1

Row | Activity [1] [%] | Activity [2] | SMILES | Activity (THP-1) [%] | Activity (BMDC [3]) | Activity (Mus musculus) | Activity (BMDC [4])
1 | 517 | Active | CCCC1CCN(S(=O)(=O)c2ccc(C(=O)Nc3nc(-c4cc(C)ccc4C)cs3)cc2)CC1 | 111 | Active | Active | inactive
2 | 393 | Active | CCCC#Cc1sc(NC(=O)c2ccc(S(=O)(=O)N3CCCCC3)cc2)nc1-c1cc(C)ccc1C | 106 | Active | Active | inactive
3 | 159 | – | Cc1ccc(C)c(-c2nc(NC(=O)c3ccc(S(=O)(=O)N4CCCCC4)cc3)sc2C)c1 | 97 | – | – | –
4 | 112 | – | CCCC#Cc1sc(NC(=O)c2ccc(S(=O)(=O)N3CCC(CCC)CC3)cc2)nc1-c1cc(C)ccc1C | 102 | – | – | –
5 | 99 | – | CCN(CC)c1sc(NC(=O)c2ccc(S(=O)(=O)N3CCCCC3)cc2)nc1-c1cc(C)ccc1C | 94 | – | – | –
6 | 191 | – | CCCC1CCN(S(=O)(=O)c2ccc(C(=O)Nc3nc(-c4cc(C)ccc4Br)cs3)cc2)CC1 | 97 | – | – | –
7 | 133 | – | Cc1ccc(C)c(-c2nc(NC(=O)c3ccc(S(=O)(=O)N4CCCCC4)cc3)sc2Br)c1 | 84 | – | – | –

Second part, the compound before the results:

Row | SMILES | Activity [1] [%] | Activity [2] | Activity (THP-1) [%] | Activity (BMDC [3]) | Activity (Mus musculus) | Activity (BMDC [4])
8 | Cc1ccc(C)c(-c2csc(NC(=O)c3ccc(S(=O)(=O)N4CCCCC4)cc3)n2)c1 | 200 | Active | 103 | Active | – | inactive
9 | Cc1ccc(Br)c(-c2csc(NC(=O)c3ccc(S(=O)(=O)N4CCCCC4)cc3)n2)c1 | 254 | Active | 98 | Active | – | inactive
10 | Cc1ccc(C)c(-c2csc(NC(=O)c3ccc(S(=O)(=O)N4CCCCC4)cc3Br)n2)c1 | 120 | – | 96 | – | – | –
11 | CCCN(CCC)S(=O)(=O)c1ccc(C(=O)Nc2nc(-c3cc(C)ccc3C)cs2)cc1 | 167 | – | 96 | – | – | –
12 | Cc1ccc(C)c(-c2csc(NC(=O)c3ccc(S(=O)(=O)N4CCN(C(=O)OC(C)(C)C)CC4)cc3)n2)c1 | 101 | – | 132 | – | – | –
13 | Cc1ccc(C)c(-c2csc(NC(=O)c3ccc(S(=O)(=O)N4CCCCC4)c(Cl)c3)n2)c1 | 223 | – | 88 | – | – | –
14 | Cc1ccc2c(c1)-c1nc(NC(=O)c3ccc(S(=O)(=O)N4CCCCC4)cc3)sc1CC2 | 114 | – | 95 | – | – | –
15 | Cc1ccc(C)c(-c2csc(NC(=O)c3ccc(S(=O)(=O)N4CCCCC4)cn3)n2)c1 | 99 | – | 94 | – | – | –
16 | Cc1ccc(C)c(-c2cnc(NC(=O)c3ccc(S(=O)(=O)N4CCCCC4)cc3)s2)c1 | 99 | – | 101 | – | – | –
17 | Cc1ccc(Br)cc1-c1csc(NC(=O)c2ccc(S(=O)(=O)N3CCCCC3)cc2)n1 | 207 | – | 91 | – | – | –
18 | Cc1ccc(C)c(-c2csc(NCc3ccc(S(=O)(=O)N4CCCCC4)cc3)n2)c1 | 99 | – | 85 | – | – | –
19 | CCN(c1ccccc1)S(=O)(=O)c1ccc(C(=O)Nc2nc(-c3cc(C)ccc3C)cs2)cc1 | 105 | – | 81 | – | – | –
20 | Cc1ccc(C)c(-c2c[nH]c(NC(=O)c3ccc(S(=O)(=O)N4CCCCC4)cc3)n2)c1 | 99 | – | 51 | – | – | –
